In ChEMBL document CHEMBL5512679, “In Silico Assisted Identification, Synthesis, and In Vitro Pharmacological Characterization of Potent and Selective Blockers of the Epilepsy-Associated KCNT1 Channel” (J Med Chem, 2024):
Values belong to the compound of their own block, whether it stands above or below them.

Columns and labels:
[1] = Stability in human plasma assessed as compound remaining incubated upto 120 mins […] by LC-MS analysis; format: ADME, cell-free; conditions: read-out: Stability
Outline: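 Human plasma prewarmed to 37 °C and centrifuged; compound added at 37 °C. Samples taken at 0, 30, 60, 90 and 120 min, quenched into ice-cold methanol with internal standard, and measured by LC-MS as % remaining relative to 0 min. Duplicates; procaine as control.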

[2] = Intrinsic clearance in human liver microsomes incubated upto 60 mins in presence of NADPH and UDPGA by LC-MS analysis; format: ADME, Microsome; conditions: read-out: CLH
[3] = Plasma protein binding in human at 10 uM incubated for 4 hrs by rapid equilibrium dialysis based LC-MS/MS analysis; format: ADME, cell-free; conditions: read-out: PPB
[4] = target: Voltage-gated inwardly rectifying potassium channel KCNH2 (Homo sapiens, UniProt Q12809); test: Inhibition of hERG transiently transfected in CHO cells at 10 uM at -100 mV holding potential by whole-cell patch clamp electrophysiology method; format: toxicity, cell-based
Outline: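 hERG transiently expressed in CHO cells (eGFP co-transfection marker) and recorded by whole-cell patch clamp at 20–22 °C, 24 h post-transfection. […] Pipette (mM): 140 KCl, 2 MgCl2, 10 EGTA, 10 HEPES, 5 Mg-ATP. Protocol: 1 s steps from −80 to +60 mV, then 140 ms at −100 mV. Tail current at −100 mV read as I_drug/I_CTL with 10 μM drug; ≥3 cells.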

[5] = target: T1, Potassium channel subfamily T member 2 (Homo sapiens, UniProt Q6UVM3); test: Inhibition of human KCNT2 expressed in HEK cells at +60 mV holding potential by whole-cell patch clamp electrophysiology method; format: cell-based
T1 sequence (Q6UVM3 whole entry): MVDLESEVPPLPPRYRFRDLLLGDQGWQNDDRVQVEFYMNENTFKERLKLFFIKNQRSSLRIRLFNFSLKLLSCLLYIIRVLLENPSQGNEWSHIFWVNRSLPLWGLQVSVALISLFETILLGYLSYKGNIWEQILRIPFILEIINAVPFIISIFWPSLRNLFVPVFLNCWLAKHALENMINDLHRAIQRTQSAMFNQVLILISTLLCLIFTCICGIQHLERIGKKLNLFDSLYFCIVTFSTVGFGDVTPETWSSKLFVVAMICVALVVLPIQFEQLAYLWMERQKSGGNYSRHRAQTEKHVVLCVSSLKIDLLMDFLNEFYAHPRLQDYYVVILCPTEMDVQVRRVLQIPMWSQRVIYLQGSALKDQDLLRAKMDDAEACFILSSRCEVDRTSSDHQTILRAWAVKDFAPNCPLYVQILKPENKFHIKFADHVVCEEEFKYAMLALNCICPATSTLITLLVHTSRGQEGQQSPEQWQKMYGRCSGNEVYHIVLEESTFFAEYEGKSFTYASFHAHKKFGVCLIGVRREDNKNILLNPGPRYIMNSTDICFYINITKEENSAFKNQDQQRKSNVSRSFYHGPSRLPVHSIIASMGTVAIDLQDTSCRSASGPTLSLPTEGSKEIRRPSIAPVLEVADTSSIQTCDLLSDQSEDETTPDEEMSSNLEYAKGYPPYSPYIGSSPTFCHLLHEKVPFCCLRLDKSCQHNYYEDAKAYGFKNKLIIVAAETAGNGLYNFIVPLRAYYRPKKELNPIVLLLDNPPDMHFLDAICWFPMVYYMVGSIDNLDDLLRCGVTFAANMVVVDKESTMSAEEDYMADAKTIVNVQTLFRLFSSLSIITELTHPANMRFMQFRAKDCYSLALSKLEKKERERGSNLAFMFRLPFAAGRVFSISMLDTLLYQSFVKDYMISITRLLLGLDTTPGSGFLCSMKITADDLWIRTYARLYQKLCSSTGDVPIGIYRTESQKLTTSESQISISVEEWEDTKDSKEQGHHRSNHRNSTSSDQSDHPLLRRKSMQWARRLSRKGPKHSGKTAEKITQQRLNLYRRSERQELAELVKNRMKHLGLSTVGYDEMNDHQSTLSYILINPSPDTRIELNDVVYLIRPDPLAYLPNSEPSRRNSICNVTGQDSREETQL
Outline: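 Human KCNT2 transiently expressed in HEK cells and recorded by whole-cell patch clamp at 20–22 °C, 24 h after transfection. Pipette (mM): 130 KCl, 10 NaCl, 10 HEPES, 5 EGTA, pH 7.3–7.4, with ATP omitted. Each cell received one perfused concentration; DMSO ≤0.3%. Current at the end of the depolarizing pulse was normalized and fitted to a binding isotherm with Hill coefficient; ≥6 determinations per point, mean ± SEM.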

hERG (KCNH2) [6] = target: T2, hERG (KCNH2) (Homo sapiens, UniProt Q12809); test: Inhibition of hERG expressed in HEK293 cells at 10 uM by whole-cell patch clamp electrophysiology method relative to control; format: toxicity, cell-based; conditions: HEK293 cells that express hERG
hERG (KCNH2) [7] = target: T2, hERG (KCNH2); test: Inhibition of hERG expressed in HEK293 cells at 10 uM by thallium flux assay relative to control; conditions: HEK293 cells that express hERG
hERG (KCNH2) [8] = target: T2, hERG (KCNH2); test: Inhibition of hERG transiently transfected in CHO cells at 10 uM at -100 mV holding potential by whole-cell patch clamp electrophysiology method relative to control; format: toxicity, cell-based; conditions: CHO cells transiently transfected with hERG
[9] = target: T3, Potassium channel subfamily T member 1 (Homo sapiens, UniProt Q5JUK3); test: Inhibition of human KCNT1 (98 to 354 residues) expressed in CHO cells assessed as reduction in thallium fluorescent signal incubated for 15 mins followed by LOX addition measured after 15 mins by FluxOR green dye based fluorescence analysis; format: cell-based
T3 sequence (Q5JUK3 whole entry): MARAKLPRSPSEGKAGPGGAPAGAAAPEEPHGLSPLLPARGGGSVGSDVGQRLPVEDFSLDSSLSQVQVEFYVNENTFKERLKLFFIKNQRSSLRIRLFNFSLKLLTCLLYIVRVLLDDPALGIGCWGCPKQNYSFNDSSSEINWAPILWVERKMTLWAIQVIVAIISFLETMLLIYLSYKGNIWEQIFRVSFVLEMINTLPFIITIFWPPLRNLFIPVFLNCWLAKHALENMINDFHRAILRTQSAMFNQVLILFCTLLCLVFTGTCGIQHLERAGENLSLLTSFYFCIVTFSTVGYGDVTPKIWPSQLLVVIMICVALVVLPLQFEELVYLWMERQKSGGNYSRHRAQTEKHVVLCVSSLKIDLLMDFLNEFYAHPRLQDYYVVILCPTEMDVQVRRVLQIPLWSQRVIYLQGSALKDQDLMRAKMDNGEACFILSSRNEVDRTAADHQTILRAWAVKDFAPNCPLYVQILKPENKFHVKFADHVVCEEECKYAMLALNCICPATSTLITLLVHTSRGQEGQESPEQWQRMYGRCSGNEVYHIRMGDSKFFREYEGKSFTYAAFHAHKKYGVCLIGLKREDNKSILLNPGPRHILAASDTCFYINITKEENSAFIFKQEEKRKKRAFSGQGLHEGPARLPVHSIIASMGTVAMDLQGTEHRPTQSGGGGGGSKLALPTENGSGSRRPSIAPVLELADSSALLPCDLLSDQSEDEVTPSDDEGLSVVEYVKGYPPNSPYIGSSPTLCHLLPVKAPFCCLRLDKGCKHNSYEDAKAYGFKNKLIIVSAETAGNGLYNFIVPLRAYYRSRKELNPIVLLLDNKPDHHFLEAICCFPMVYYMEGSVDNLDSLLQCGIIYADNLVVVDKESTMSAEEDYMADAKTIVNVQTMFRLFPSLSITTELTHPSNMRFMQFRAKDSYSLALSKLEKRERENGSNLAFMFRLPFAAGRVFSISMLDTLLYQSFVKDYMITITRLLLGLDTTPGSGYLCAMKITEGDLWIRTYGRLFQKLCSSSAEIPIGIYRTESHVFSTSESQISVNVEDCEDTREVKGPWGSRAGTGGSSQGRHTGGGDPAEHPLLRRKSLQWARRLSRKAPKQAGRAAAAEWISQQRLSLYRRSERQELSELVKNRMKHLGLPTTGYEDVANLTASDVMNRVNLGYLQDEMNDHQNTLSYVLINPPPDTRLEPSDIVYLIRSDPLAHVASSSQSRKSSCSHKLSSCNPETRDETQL

Voltage-gated inwardly rectifying potassium channel KCNH2, sequence (Q12809 whole entry): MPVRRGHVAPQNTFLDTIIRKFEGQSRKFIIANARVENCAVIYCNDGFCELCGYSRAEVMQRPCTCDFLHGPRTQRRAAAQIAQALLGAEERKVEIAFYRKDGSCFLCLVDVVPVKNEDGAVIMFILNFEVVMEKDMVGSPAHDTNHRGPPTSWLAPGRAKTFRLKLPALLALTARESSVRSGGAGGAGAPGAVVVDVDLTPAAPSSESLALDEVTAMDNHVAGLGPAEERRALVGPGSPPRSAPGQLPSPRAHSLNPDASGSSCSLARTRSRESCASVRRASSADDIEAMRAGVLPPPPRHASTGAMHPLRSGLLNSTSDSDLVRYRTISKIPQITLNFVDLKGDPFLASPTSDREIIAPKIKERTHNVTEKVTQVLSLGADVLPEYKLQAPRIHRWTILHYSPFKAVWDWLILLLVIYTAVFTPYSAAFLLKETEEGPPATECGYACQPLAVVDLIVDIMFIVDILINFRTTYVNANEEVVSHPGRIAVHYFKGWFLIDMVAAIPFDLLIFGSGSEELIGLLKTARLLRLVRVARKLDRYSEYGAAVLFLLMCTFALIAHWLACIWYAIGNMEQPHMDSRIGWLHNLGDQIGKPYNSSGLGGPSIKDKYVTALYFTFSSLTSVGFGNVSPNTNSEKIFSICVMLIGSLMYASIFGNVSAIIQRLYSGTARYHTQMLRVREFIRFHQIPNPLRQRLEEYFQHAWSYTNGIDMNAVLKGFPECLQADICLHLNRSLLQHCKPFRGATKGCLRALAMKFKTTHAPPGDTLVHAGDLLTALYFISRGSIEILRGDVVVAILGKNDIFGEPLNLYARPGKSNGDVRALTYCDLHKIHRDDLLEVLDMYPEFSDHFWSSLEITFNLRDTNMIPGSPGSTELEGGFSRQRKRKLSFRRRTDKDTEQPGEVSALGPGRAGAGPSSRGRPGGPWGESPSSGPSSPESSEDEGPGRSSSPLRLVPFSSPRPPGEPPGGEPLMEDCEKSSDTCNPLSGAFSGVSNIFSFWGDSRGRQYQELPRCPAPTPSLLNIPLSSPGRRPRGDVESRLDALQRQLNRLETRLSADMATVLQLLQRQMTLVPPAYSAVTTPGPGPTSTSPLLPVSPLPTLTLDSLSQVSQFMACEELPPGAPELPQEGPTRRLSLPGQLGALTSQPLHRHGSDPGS
T2 sequence (Q12809 whole entry): as above

SMILES: Cc1cc(O)ccc1N/C=C/C(=O)c1ccccc1
inhibition at 10 µM (hERG (KCNH2) [6]): 15%

SMILES: COc1ccc(Cl)cc1NC(=O)CN1CCN(S(=O)(=O)N2CCC(C)CC2)CC1
inhibition at 10 µM (hERG (KCNH2) [7]): 40%

SMILES: O=C(Nc1cccc(C(F)(F)F)c1)c1ccc2nc(N3C(=O)c4ccccc4C3=O)sc2c1
inhibition at 10 µM (hERG (KCNH2) [6]): 15%

SMILES: Oc1ccc2ccccc2c1CNCCc1c[nH]c2ccccc12
inhibition at 10 µM (hERG (KCNH2) [8]): 30%
IC50 [9]: 8.7 µM

Further lines, with some results ahead:

remaining at 2 h [1]: < 80%
CLint scaled [2]: < 80 mL/min/kg
fraction unbound at 4 h, 10 µM [3]: 0.01
SMILES: O=C(NCc1ccccc1)[C@H](Cc1c[nH]c2ccccc12)NCc1ccc(Oc2ccccc2)cc1
inhibition (INH) [4]: Not Active

remaining at 2 h [1]: < 80%
IC50 [5]: 1.27 µM
CLint scaled [2]: < 1 mL/min/kg
fraction unbound at 4 h, 10 µM [3]: 0.01
SMILES: O=S(=O)(Nc1ccc2c(c1)CCN2Cc1ccc(C(F)(F)F)cc1C(F)(F)F)C1CCCCC1
inhibition (INH) [4]: Not Active

remaining at 2 h [1]: 0%
SMILES: CCOC(=O)[C@@H]1CS[C@@]2(C(=O)Nc3ccc(Br)cc32)N1C(=O)c1ccc(Cl)cc1
inhibition (INH) [4]: Not Active

IC50 [9]: 5.5 µM
SMILES: CC(C)(C)CNC(=O)Nc1ccc2c(c1)CCN2Cc1ccc(F)cc1
inhibition at 10 µM (hERG (KCNH2) [8]): 30%
